Bioassay records: PubChem BioAssay, Broad Institute
AF4-AF9 inh – MLL-AF4/AF9 protein interaction inhibition | 350,000 compounds, 0.47% hits | inhibition, % at 10 µM | P42568 | AlphaScreen, biotin-AF4 peptide binding to FLAG-AF9 | AID 651704;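 active means every replicate reaching a set inhibition limit, whatever the replicate mean, cut at about 25% in these data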;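 further: 0% = plate neutral control median and 100% = total signal loss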
Target sequence (P42568 whole entry, looked up): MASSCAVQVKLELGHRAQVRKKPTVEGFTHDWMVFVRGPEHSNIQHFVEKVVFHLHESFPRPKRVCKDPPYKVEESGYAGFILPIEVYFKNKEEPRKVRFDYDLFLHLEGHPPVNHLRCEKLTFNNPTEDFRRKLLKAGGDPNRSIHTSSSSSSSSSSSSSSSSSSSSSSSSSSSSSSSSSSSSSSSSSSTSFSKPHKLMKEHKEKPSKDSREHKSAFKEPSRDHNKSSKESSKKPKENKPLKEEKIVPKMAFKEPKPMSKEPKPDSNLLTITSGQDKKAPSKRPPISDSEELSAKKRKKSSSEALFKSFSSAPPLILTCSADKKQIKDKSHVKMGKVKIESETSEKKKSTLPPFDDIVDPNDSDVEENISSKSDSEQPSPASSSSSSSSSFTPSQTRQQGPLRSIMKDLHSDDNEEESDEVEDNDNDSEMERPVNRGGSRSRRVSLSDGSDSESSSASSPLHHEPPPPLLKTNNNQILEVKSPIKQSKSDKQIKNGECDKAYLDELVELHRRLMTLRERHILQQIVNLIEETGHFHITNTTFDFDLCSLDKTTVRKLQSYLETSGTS
S100A4 inh HTS – blocks human S100A4 binding to myosin IIA peptide. P26447. S100A4/TAMRA-MyoIIA peptide fluorescence polarization. inhibition, % at 10.7 µM. 360,000 compounds, 0.14% hits. AID 652163;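 active means mean inhibition of at least 70% across replicates, with every replicate also reaching that level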
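assay system = human S100A4 monomer with TAMRA-labelled myosin IIA peptide | also added = labelled myosin peptide probe, 5 nM | incubation = 5 min between mix addition and reading | control set = DMSO and TFP controls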
CaV13 FRET inh – Disruptors of the CACNA1D IQ motif to Ca2+-dependent inactivation inhibitor domain association, primary screening, Förster resonance energy transfer in intact living …; HEK cells, CFP/YFP FRET ICDI-IQ, plate reader, 10 min; percent FRET-ratio fall versus neutral wells; inhibition, % at 12.3 µM; 340,000 compounds, 0.098% hits;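 active means mean replicate inhibition of at least 30% and at least 1% of replicates passing that level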;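 further: 0% = median of the neutral control wells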
DENV2 CPE rescue – inhibitors of DENV2 cytopathic effect; DENV2-infected cells, cytopathic effect rescue, plate reader; 350,000 compounds, 1.7% hits; CPE inhibition, % at 9.99 µM; AID 651640; in the data active means CPE inhibition above about 20%, passing the limit was not always enough; tested in BHK-21 cells;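 further: 0% = median of neutral control wells and 100% = median of positive control wells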
SIRT5 block – inhibitors of human sirtuin-5 desuccinylase; Purified SirT5, succinyl-peptide AMC, trypsin-coupled fluorescence; Q9NXA8; inhibition, % at 15 µM; AID 652115; 330,000 compounds, 1.1% hits; in the data active means inhibition above about 15%
* hit, by the source's call; / = not tested or not shown; + = active, no number; ! = not confirmed by another sample. Compounds with a hit are over-represented: about 2.7% of the library has one in this group of screens.

SMILES | AF4-AF9 inh | S100A4 inh HTS | CaV13 FRET inh | DENV2 CPE rescue | SIRT5 block
CCCNC(=O)N1CC2(CN(C(=O)c3cccc(F)c3)C2)c2c([nH]c3cc(OC)ccc23)[C@H]1CO | -1 | -7 | / | 10 | -4
COc1ccc(C(C(=O)NC2CCCC2)N2CCc3ccccc32)cc1 (configuration not stated) | 0 | -6 | -7 | 57* | -3
C[C@@H]1CN([C@H](C)CO)C(=O)c2c(c3ccccc3n2C)-c2ccccc2CO[C@@H]1CN(C)C(=O)c1cc(Cl)cc(Cl)c1 | 3 | 3 | / | 60* | 19*
Cc1noc(C)c1NC(=O)N(C)C[C@@H]1Oc2ccc(NS(=O)(=O)c3ccccc3)cc2C(=O)N([C@H](C)CO)C[C@H]1C | -4 | -19 | / | -4 | -6
CCN1[C@@H]2c3ccc(-c4ccc(F)cc4)c(=O)n3C[C@@H]2[C@@H](CO)[C@@H]1C(=O)NCc1ccncn1 | 0 | 10 | / | -6 | 3
CN(Cc1ccccc1)N=Nc1nc[nH]c1C(N)=O | -7 | -5 | -11 | 77* | 3
C[C@H]1CCCCO[C@H](CN(C)Cc2ccc(Cl)c(Cl)c2)[C@@H](C)CN([C@@H](C)CO)C(=O)c2cc(NC(=O)Nc3ccc(F)cc3)ccc2O1 | 1 | 2 | / | 0 | -4
C[C@H]1CN([C@@H](C)CO)C(=O)c2cc(C#Cc3ccccc3)cnc2O[C@@H]1CN(C)C(=O)c1ccccc1 | -1 | -2 | / | 3 | 1
COc1ccc(C(=O)NC(=S)N2CCCc3ccccc32)cc1OC | 1 | 30 | -8 | 19 | 112*
C[C@H]1CCCCO[C@@H](CN(C)Cc2ccccc2)[C@@H](C)CN([C@@H](C)CO)C(=O)c2cc(NC(=O)Nc3ccc(C(F)(F)F)cc3)ccc2O1 | -2 | -5 | / | -5 | 3
C[C@@H]1CN([C@@H](C)CO)C(=O)c2cccc(NS(C)(=O)=O)c2O[C@H]1CN(C)Cc1ccc(-c2ccccc2)cc1 | 6 | 0 | / | -7 | 2
C[C@@H]1CCCCO[C@@H](CN(C)C(=O)NC2CCCCC2)[C@H](C)CN([C@H](C)CO)C(=O)c2cc(NC(=O)CCC(F)(F)F)ccc2O1 | 0 | 13 | / | -1 | 7
Cc1nn(Cc2c(F)c(F)c(F)c(F)c2F)c(C)c1NC(=O)c1nn(C)cc1Br | -2 | 0 | / | -1 | 2
COc1cc(CC(NC(C)=O)C(=O)NC2CCN(C(=O)Nc3ccccc3C)CC2)cc(OC)c1 (configuration not stated) | 1 | 6 | -4 | 5 | 17*
C[C@@H]1CN([C@@H](C)CO)C(=O)c2cc(NS(=O)(=O)c3ccccc3)ccc2O[C@@H](C)CCCCO[C@@H]1CN(C)S(=O)(=O)c1ccc(F)cc1 | -1 | -1 | / | -2 | 22*
Cc1ccc(S(=O)(=O)N(C)C[C@@H]2Oc3ccc(NC(=O)Nc4ccc(C(F)(F)F)cc4)cc3C(=O)N([C@H](C)CO)C[C@H]2C)cc1 | -3 | -8 | / | -9 | -3
CN(C)c1ccc2c(c1)[C@H]1C[C@H](CC(=O)NCc3ccc(-c4ccccc4)cc3)O[C@@H](CO)[C@H]1O2 | / | / | / | 7 | /
Cn1cc(CN(CCCN2CCOCC2)C(=S)Nc2cccc(Cl)c2)c2ccccc21 | 12 | 2 | -5 | 40* | /
O=C1CCCn2cc(nn2)COC[C@@H](Cc2ccccc2)N1 | -15 | 117* | / | 0 | 8
CC(=O)NNc1cc(N2CCOCC2)nc(N2CCOCC2)n1 | 4 | 19 | + | -8 | -1
CCC(=O)N1C[C@@H](O)COC[C@H]2O[C@H](CC(=O)NCc3cc(F)cc(F)c3)CC[C@@H]21 | / | / | / | 1 | /
CNC[C@H]1OCCCC[C@H](C)Oc2ccc(NS(=O)(=O)c3cn(C)cn3)cc2C(=O)N([C@@H](C)CO)C[C@@H]1C | -24 | -12 | / | 1 | -3
CO[C@@H]1CN(C)C(=O)c2ccc(NS(=O)(=O)c3ccccc3)cc2OC[C@H](C)N(Cc2nccs2)C[C@@H]1C | 4 | -7 | / | -9 | -1
CCCC#Cc1ccc2c(c1)O[C@@H](CN(C)C)[C@@H](C)CN([C@@H](C)CO)S2(=O)=O | 0 | 2 | / | -6 | -2
C[C@H]1CN([C@@H](C)CO)C(=O)c2ccccc2-c2ccccc2CO[C@H]1CN(C)C(=O)Nc1ccc2c(c1)OCO2 | -5 | 0 | / | 0 | /
SMILES | AF4-AF9 inh | S100A4 inh HTS | CaV13 FRET inh | DENV2 CPE rescue | SIRT5 block
CC(C)[C@@H]1CC[C@@H](C)C[C@H]1O | -4 | -5 | -5 | -2 | -6
CN1C(=O)c2cc(NC(=O)Cc3cccs3)ccc2OC[C@@H]2O[C@H](CC(=O)NCC3CCCCC3)CC[C@H]21 | 1 | -4 | / | 132* | 10
CNC[C@H]1Oc2c(NC(=O)NC(C)C)cccc2C(=O)N([C@@H](C)CO)C[C@H]1C | -1 | 23 | / | 4 | -1
O=C(Nc1cccc(S(=O)(=O)N2CCCCCC2)c1)c1ccc2ccccc2n1 | 2 | 2 | -5 | 22* | -7
CC(C)CN1CCCC(N2CCN(c3cccc(Cl)c3)CC2)C1 (configuration not stated) | 1 | -72 | -4 | 27* | -2
C[C@@H]1CN([C@H](C)CO)S(=O)(=O)c2ccc(C3=CCCCC3)cc2O[C@@H]1CN(C)S(=O)(=O)c1ccc(F)cc1 | 1 | 8 | / | 23* | -3
C[C@@H]1CCCCO[C@@H](CN(C)C(=O)CCCN(C)C)[C@@H](C)CN([C@H](C)CO)C(=O)c2cc(NS(=O)(=O)c3ccccc3)ccc2O1 | -2 | 1 | / | 14 | 19*
C[C@@H]1CN([C@@H](C)CO)C(=O)c2cc(NS(=O)(=O)c3ccccc3)ccc2O[C@@H](C)CCCCO[C@H]1CN(C)S(=O)(=O)c1ccc(Cl)cc1 | -7 | -5 | / | 3 | 16*
O=C(O)CCNC(=O)c1ccc(NC(=O)Cc2ccc(Cl)cc2)cc1 | 0 | -3 | -5 | / | 26*
Cc1ccc(S(=O)(=O)Nc2ccc3c(c2)C(=O)N([C@H](C)CO)C[C@H](C)[C@@H](CN(C)CC2CCCCC2)OCCCC[C@H](C)O3)cc1 | 10 | 1 | / | 16 | 3
COc1ccc(NC(=O)Nc2ccc3c(c2)C(=O)N([C@H](C)CO)C[C@@H](C)[C@@H](CN(C)C(=O)Nc2ccc(OC)cc2)OCCCC[C@@H](C)O3)cc1 | -5 | 3 | / | 48* | /
CC1(C)Cc2c(c(-c3ccco3)nc3sc4c(NCCO)ncnc4c23)CO1 | -1 | 3 | -4 | 4 | 10
CCS(=O)(=O)Nc1ccc2c(c1)C(=O)N(C)C[C@H](OC)[C@H](C)CN(C(C)=O)[C@H](C)CO2 | -1 | 9 | / | 24* | 0
Cc1cnc(C(=O)OCC(=O)NC23CC4CC(CC(C4)C2)C3)cn1 | 2 | 2 | -7 | -6 | 1
C=C1c2cccc(O)c2C(=O)C2C(=O)[C@]3(O)C(=O)C(C(N)=O)C(=O)[C@@H](N(C)C)[C@@H]3[C@@H](O)[C@H]12 (some centres not stated) | 3 | -1 | -6 | -6 | 46*
CC(C)NC(=O)N1CCCCN2[C@H](CO)[C@@H](c3ccc(C#CC4CC4)cc3)[C@H]2C1 | 4 | 3 | / | 39* | 0
COCC(=O)Nc1ccc2c(c1)[C@@H]1C[C@@H](CC(=O)N(C)C)O[C@H](CO)[C@@H]1O2 | -3 | -6 | / | 18 | /
